Assay results pooled from the literature.
Compare with care: the assays were run in different laboratories.
Target: Calcium/calmodulin-dependent protein kinase type 1B (PNCK, Homo sapiens, UniProt Q6P2M8)

For `CN(C)c1nccc(-c2cnc3ncccn23)n1`, the remaining binding was 62% (binding; 1 µM).
The remaining binding of `CC(=O)c1c(NS(C)(=O)=O)c2cc(-c3ccc(Cl)cc3)c(-c3ccc(Cl)cc3Cl)nc2n(C)c1=O` is reported as 100% (cell-free assay, competition with immobilised ligand; 1 µM).
`FC(F)(F)Oc1cccc(-c2cnc3ccc(-c4ccncc4)nn23)c1` has a remaining binding of 100% (cell-free assay, competition with immobilised ligand; 5 µM).
`CC1CCCN1c1nccc(-c2cnn3ncccc23)n1` (stereo not drawn) gave a remaining binding of 82% (binding; 1 µM).
For `COc1cc(-c2cn(C3CCc4ccccc4N(CC(F)(F)F)C3=O)nn2)ccc1-n1ccc(C)n1` (stereo not drawn), the remaining binding was 100% (cell-free assay, competition with immobilised ligand; 1 µM).
With `c1cnn2ncc(-c3ccnc(N4CCC45COC5)n3)c2c1` the remaining binding was 81% (binding; 1 µM).
With `O=C(Nc1c[nH]nc1C(=O)NC1CCNCC1)c1cc(F)cc(F)c1` the remaining binding was 100% (binding, competition with immobilised ligand; 1 µM).
`COc1cnc(Nc2cccc(S(N)(=O)=O)c2)nc1N1CCN(c2ccccc2)C(=O)C1` has a remaining binding of 83% (binding, competition with immobilised ligand; 1 µM).
`O=C(c1ccc(Nc2ncc(Cl)c(-c3ccc(Cl)s3)n2)cc1)N1CCC(N2CCCC2)CC1` gave a remaining binding of 56% (binding, competition with immobilised ligand; 1 µM).
`O=C(Nc1cnc(Oc2ccc(F)cc2)nc1)N1CCc2ncccc2[C@@H]1c1ccc(F)cc1` has a remaining binding of 100% (cell-free assay, competition with immobilised ligand; 1 µM).
For `Nc1ncc2c(n1)-c1c([nH]c3ccc(C#CC4CC4)cc13)CCCC2`, the remaining binding was 79% (binding, competition with immobilised ligand; 1 µM).
With `O=c1nc(-c2ccccn2)sc2ccccc12` the remaining binding was 56% (cell-free assay, competition with immobilised ligand; 1 µM).
For `CN(C)c1nccc(-c2cnn3ncccc23)n1`, the remaining binding was 29% (binding; 1 µM).
For `CC(=O)N1CCC(c2ccc(C(=O)NC(=N)N)cc2C(F)(F)F)CC1`, the remaining binding was 100% (cell-free assay, competition with immobilised ligand; 1 µM).
With `CN(c1nccc(-c2cnn3ncccc23)n1)C1CC1` the remaining binding was 98% (binding; 1 µM).
For `O=C(NCCCN1CCOCC1)c1ccc(Nc2nccc(-c3cc4ccccc4s3)n2)cc1`, the remaining binding was 61% (binding, competition with immobilised ligand; 1 µM).
With `N[C@@H]1CCN(c2nccc(-c3cnn4ncccc34)n2)C1` the remaining binding was 100% (binding; 1 µM).
The remaining binding of `O=C(c1ccc(Nc2ncc(Cl)c(-c3cc4ccccc4s3)n2)cc1)N1CCC(N2CCCC2)CC1` is reported as 62% (binding, competition with immobilised ligand; 1 µM).
